Most compounds without a hit are left out; they make up all but 9.5% or so of the library.
D1 allo mod – allosterically modulates the human D1 dopamine receptor; HEK293 D1, CRE-luciferase, dopamine EC30 potentiation; actives deviate in either direction; B-score at 10 µM; hit rate 5.9% among 58,000; P21728;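 active = luminescence count or its row- and column-corrected plate score outside the 99.7% band of the plate's sample wells, on either side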
mHtt clearance – mutant huntingtin protein clearance | inhibition, % at 1.5 µM | HeLa Exon1htt(103Q)mCFP, aggregate imaging; zero = plate's median compound well | hit rate 0.42% among 47,000;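 active = inhibition of aggregate fluorescence above about 70%, also judged a hit by eye on the cell image, limit read from the data, passing the limit was not always enough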;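 note: cells exposed to compound for three days before fixation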
Jurkat tox 60K – cytotoxic compounds reducing Jurkat cell viability; Jurkat E6.1 viability, ATP luminescence, 48 h; inhibition, % at 4 µM; hit rate 1.2% among 56,000; AID 463;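 active = inhibition above the mean inhibition of all tested compounds plus 3 SD, cut at about 28% in these data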
M1 antag – M1 muscarinic receptor (rat) antagonism. CHO-M1 cells, Fluo-4 calcium, ACh EC80 antagonist mode; hits give low values. B-score at 10 µM. AID 628. hit rate 3.4% among 64,000. P08482;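 active = calcium fluorescence response, raw or row-and-column corrected B-score, differing from the plate sample mean either way at a set confidence level, mostly lower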
Target sequence (P08482 whole entry, looked up): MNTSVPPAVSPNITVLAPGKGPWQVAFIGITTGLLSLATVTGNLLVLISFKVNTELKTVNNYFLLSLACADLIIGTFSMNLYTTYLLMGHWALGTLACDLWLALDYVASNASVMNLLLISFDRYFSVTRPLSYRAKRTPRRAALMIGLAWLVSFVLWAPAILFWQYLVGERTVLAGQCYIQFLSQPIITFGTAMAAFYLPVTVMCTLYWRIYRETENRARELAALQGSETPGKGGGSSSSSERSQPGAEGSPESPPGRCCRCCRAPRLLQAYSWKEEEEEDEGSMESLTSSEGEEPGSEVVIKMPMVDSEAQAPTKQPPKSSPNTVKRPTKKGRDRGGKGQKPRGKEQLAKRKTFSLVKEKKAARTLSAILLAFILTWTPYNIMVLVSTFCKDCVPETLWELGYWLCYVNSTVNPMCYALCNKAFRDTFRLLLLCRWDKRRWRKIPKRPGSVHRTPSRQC
M1 agonist – agonists of M1 muscarinic receptor; CHO-M1 cells, Fluo-4 calcium fluorescence, agonist mode; hits give high values; B-score at 10 µM; hit rate 3% among 64,000; AID 626;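 active = fluorescence rise, raw or as B-score row- and column-corrected plate score, outside the 99.7% band of its plate's samples, either direction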
HEK293 NFkB inh – inhibitors of the PMA/ionomycin-induced NF-kB reporter in HEK293 cells; HEK-293 NF-kB luciferase reporter, luminescence; hit rate 0.21% among 62,000; inhibition, % at 3 µM; AID 465;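 active = inhibition above the mean of all tested compounds plus 3 SD, cut at about 40% in these data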;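 note: 0% = stimulated DMSO wells and 100% = 10 µM reference inhibitor 5653914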
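Material: HEK-293 cells with stable firefly luciferase reporter driven by four HIV NF-kB elements / Also added: PMA plus ionomycin mix as NF-kB-activating stimulus / Compound dosing: 3 µM once, 0.30% DMSO / Times: 1 h pretreatment, 16 h stimulation, 37 °C / Signal: luminescence / Evaluation: per-plate % inhibition versus controls / Benchmarks: DMSO and 10 µM reference inhibitor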
The depositor's hits bear a star; i = inactive; ? = inconclusive; / = no result given.

SMILES	D1 allo mod	mHtt clearance	Jurkat tox 60K	M1 antag	M1 agonist	HEK293 NFkB inh
CC(=O)c1cccc(NC(=O)c2cnn3ccccc23)c1	-2.6*	/	-8	0.013	-0.023	-11
COc1ccc(Br)cc1CNc1ccc(O)cc1	-0.63	-34	5	-0.16	-0.29	18
CN(Cc1ccccc1)S(=O)(=O)c1ccc(S(=O)(=O)N2CCN(CCC#N)CC2)cc1	1.2	/	-10	-1.3	0.82	3
CCOc1ccc(C2CC(c3cccc(OC)c3)n3nc(N)nc3N2)cc1 (centres undefined)	1.8	/	1	0.03	-0.33	4
Cc1nc2ccccc2c2oc(C(=O)Nc3ccc4c(c3)OCCO4)cc12	-2.5*	-132	-6	-0.016	-0.14	-5
CN(C)c1ccc(Nc2nc(-c3cccnc3)cs2)cc1	-2.8*	/	0	-0.41	1.1	-30
Cc1cc(NO)nc(-c2ccc(Br)cc2)n1	0.82	/	34*	0.6	0.35	-20
CC(=O)c1ccc(NC(=O)c2noc3c2CCCCC3)cc1	-2.1	-53	-6	-0.21	0.25	-31
Cc1ccc2c(c1)NC(=O)C(CC(=O)N(C)Cc1ccccc1)O2 (centres undefined)	0.54	?	-3	-1.1	0.36	13
Cc1cc(=O)oc2cc(OCC(=O)N3c4ccccc4CC3C)ccc12 (centres undefined)	1.5	?	72*	-1.5	-0.56	24
O=c1nccc(NCc2ccco2)[nH]1	-3*	/	0	0.1	0.001	6
CCOC(=O)/C(C#N)=C1/C=C(C)NC(c2ccccc2O)=N1	-1.9	17	0	-7.1*	16*	0
O=C(NC1CCCCCCC1)c1ccc2c(c1)OCO2	-3.5*	39	12	-0.21	0.48	-9
O=C(NCC1CCCO1)C1c2ccccc2C(=O)N1C1CCCCCC1 (centres undefined)	-1.2	-62	-2	0.21	9.2*	6
CCN1CCN(C(c2cccs2)C(C)NS(=O)(=O)c2ccc(Br)cc2)CC1 (centres undefined)	0.0032	24	/	-2.1	-0.14	10
Cc1ccc(NC(=O)CSc2nc3nc(C)cc(C)c3c(=O)[nH]2)cc1	3.9*	/	/	0.48	0.42	-8
CC(C)Cn1nc(NS(=O)(=O)c2ccccc2)c2cc3ccccc3nc21	1.1	-8	-1	/	/	18
CN(CCO)c1ncnc2nc[nH]c12	/	37	-4	0.72*	0.82	10
Cc1ccc(C(=O)Nc2c3c(nn2C(C)(C)C)CS(=O)(=O)C3)cc1C	-2.9*	/	/	0.012	0.36	6
COc1ccc(C2(O)CCN(C(=O)Cc3cccnc3)CC2)cc1	-0.47	/	/	0.16	0.13	10
CCCCCCNc1c([N+](=O)[O-])cc(C)cc1[N+](=O)[O-]	/	-13	/	/	/	/
CCCCCCn1c(CN2CCCCC2CC)nc2c1c(=O)n(C)c(=O)n2C (centres undefined)	-0.013	/	-3	-0.77	0.28	4
O=C(Nc1cnc2ccccc2c1)c1ccco1	-4.5*	/	9	0.88	-0.4	-17
Cc1nnc2c3ccccc3c(-c3ccccc3)nn12	15*	3	0	-0.021	0.54	19
Cn1c(SCC(=O)N2c3ccccc3Sc3ccc(Cl)cc32)nnc1-c1ccco1	2.1	/	7	-0.43	-0.46	11
SMILES	D1 allo mod	mHtt clearance	Jurkat tox 60K	M1 antag	M1 agonist	HEK293 NFkB inh
Cc1ccc(-c2noc(CN3C(C)CCCC3C)n2)cc1 (centres undefined)	0.24	14	2	-1.2	0.62	6
CC1CCCCN1C(=O)CSc1nnc(Cc2ccccc2)n1C (centres undefined)	/	-12	/	/	/	/
O=c1c2c3c(sc2n2cnnc2n1-c1ccccc1)N(Cc1ccccc1)CCC3	-5.1*	/	2	-0.82	-1.5	11
CCOc1ccc(-c2nnc(-c3cccs3)o2)cc1OCC	5*	-13	-3	0.021	0.0011	1
O=C(NCCCn1ccnc1)C(Cc1ccc([N+](=O)[O-])cc1)N1C(=O)c2ccccc2C1=O (centres undefined)	/	32	/	/	/	/
CC(=O)Nc1ccc(S(=O)(=O)n2cnc3cc(C)c(C)cc32)cc1	0.72	/	28*	-0.39	-0.064	-5
COc1cccc(CN(Cc2cccnc2)S(=O)(=O)c2ccc(-n3cnnn3)c(C)c2)c1OC	0.56	-2	-4	-1.9	-0.28	22
O=C(CSCCO)Nc1ccc(C2CCCCC2)cc1	-1.3	/	-4	-0.55	-0.99	-1
CCOC(=O)C(C)Sc1nc2c(c(=O)[nH]c(=O)n2C)n1CCc1ccccc1 (centres undefined)	5.6*	/	4	-0.5	0.31	13
CCCCNc1cc(C(=O)O)cc(S(N)(=O)=O)c1Oc1ccccc1	-0.71	/	/	-0.65	-0.075	/
COc1ccc(Cl)cc1C(=O)Nc1nnn(C)n1	-0.19	/	0	0.05	0.51	3
CCc1nnc(NC(=O)Cc2ccc(OCc3c(C)noc3C)cc2)s1	0.3	-35	1	-0.14	1.2	1
CCn1c(=O)cc(SCC(=O)NCCCN2CCN(c3ccccc3F)CC2)c2ccccc21	-3.5*	/	15	-1.5	-0.16	20
O=C(/C=C\Nc1ccc2c(c1)OCO2)c1ccccn1	-8*	-49	-1	0.98	0.7	48*
COC(=O)C(C)Sc1nc2c([nH]c3ccccc32)c(=O)n1C (centres undefined)	1.6	/	/	-0.63	0.16	9
Cc1cccc(N2CCN(C(=O)c3ccc(Cl)c(S(=O)(=O)NCc4ccco4)c3)CC2)c1C	0.097	/	84*	0.29	0.13	12
S=C(c1ccc(-c2ccccc2Cl)o1)N1CCOCC1	-0.098	/	1	1.1*	0.8	-24
CCCC1C(C#N)=C(N)Oc2n[nH]c(C(C)(C)C)c21 (centres undefined)	-0.7	/	2	-1.3	-0.8	11
OCCN1CCN(C(c2cccs2)c2ccc3cccnc3c2O)CC1 (centres undefined)	/	/	53*	-0.3	-0.57	8
CCn1c(CCNC(=O)c2ccc(OC)c(OC)c2)nc2ccccc21	-4.9*	29	/	0.64	-0.56	6
CCCCCCn1cc(C(=O)O)c(=O)c2ccccc21	/	/	/	-0.056	3.6	/
CC(c1ccccc1)N1CNc2c(c(=O)n(C)c(=O)n2C)C1 (centres undefined)	0.63	-5	1	-0.81	-1.1	12
N#Cc1c(N)oc(-c2ccco2)c1-c1ccco1	19*	-11	-2	1.5	0.82	7
O=S(=O)(CCSc1ccccn1)c1nc2ccccc2s1	-0.99	56	50*	0.32	0.12	24
CCOc1ccc(CCNC(=O)C2CC(=O)N(C3CCCC3)C2)cc1OCC (centres undefined)	0.084	-23	6	0.49	-0.8	16
CCOc1ccc(NC(=O)C2=C(C)C(=O)OC23CCC(C)CC3)cc1 (centres undefined)	/	-10	/	/	/	/

Source: PubChem
